Reference: PMC8314033 (BioImpacts : BI, 2020)

Tests used:
[1] = system: 3T3 (non-cancer immortal cell lines); experiment: In vitro cell antiproliferative test; format: cell-based; conditions: 3T3, 200 µg/mL, 48 hours
How it was run: (§1)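 Cells grown in DMEM with 10% heat-inactivated FBS and penicillin-streptomycin, detached with trypsin-EDTA, and counted by trypan blue. Plated at 10 × 10³ cells/well and allowed to attach for 24 h at 37°C, 5% CO2. Exposed 48 h to isolated compounds at 1.8–200 µg/mL final, in triplicate. MTT added at 1 mg/mL final for 4 h, formazan dissolved in DMSO, and A570 read. Survival calculated as a percentage of untreated wells.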

[2] = system: MCF7 (breast cancer cell lines); experiment: In vitro cell antiproliferative test; format: cell-based, human; conditions: MCF7, 200 µg/mL, 48 hours
How it was run: as §1

[3] = Hydroxyl radical scavenging activity; conditions: 5 minutes, 560 nm; standard ascorbic acid

Row | SMILES | % of cell survival [1] | % of cell survival [2] | Hydroxyl radical scavenging EC50 [3]
1 | CC(C)=CCc1c(O)cc(O)cc1-c1cc2ccc(O)c(CC=C(C)C)c2o1 [Cathafuran B, cathafuran B] | 20.58% | 8.89% | –
2 | C[C@H]1[C@H](C)CC[C@]2(C(=O)O)CC[C@]3(C)C(=CC[C@@H]4[C@@]5(C)CC[C@H](O)C(C)(C)[C@@H]5CC[C@]43C)[C@H]12 [Ursolic acid, ursolic acid] | 17.58% | 8.46% | –
3 | Oc1cc(O)cc(-c2cc3ccc(O)cc3o2)c1 [Moracin M] | 21.6% | 16.09% | –
4 | O=C1O[C@H]([C@@H](O)CO)C(O)=C1O [ascorbic acid] | – | – | 6.58 µg/mL
